Laboratory results: ChEMBL document CHEMBL1811853, “Design and evaluation of 3-aminopyrazolopyridinone kinase inhibitors inspired by the natural product indirubin” (Bioorg Med Chem, 2011)

Key:
[1] = target: T1, MAP kinase-activated protein kinase 5 (Homo sapiens) (UniProt Q8IW41); assay: Inhibition of PRAK1 at 30 uM by microfluidic mobility shift assay
T1 sequence (whole entry): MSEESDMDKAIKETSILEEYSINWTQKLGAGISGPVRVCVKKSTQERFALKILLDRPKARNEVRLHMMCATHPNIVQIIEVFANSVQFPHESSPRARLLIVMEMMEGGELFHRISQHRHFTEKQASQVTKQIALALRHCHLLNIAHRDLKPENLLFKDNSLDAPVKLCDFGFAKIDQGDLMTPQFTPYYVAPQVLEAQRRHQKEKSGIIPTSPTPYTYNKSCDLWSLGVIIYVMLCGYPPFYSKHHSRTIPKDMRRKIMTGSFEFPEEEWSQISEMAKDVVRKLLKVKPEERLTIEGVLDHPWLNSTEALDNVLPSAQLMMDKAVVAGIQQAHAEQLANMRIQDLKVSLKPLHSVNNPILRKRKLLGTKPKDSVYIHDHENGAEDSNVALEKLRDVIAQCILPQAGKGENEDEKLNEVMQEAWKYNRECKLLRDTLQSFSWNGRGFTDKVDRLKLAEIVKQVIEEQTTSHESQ
Method in brief: (§1)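 Single-concentration screen, singlicate, 30 uM final (diluted from 1 mM DMSO solutions), fluorescently tagged peptide substrate appropriate to each kinase, ATP at apparent Km for each protein. Phosphorylated and unphosphorylated peptides separated electrophoretically; conversion is the phosphorylated peak area over the sum of both peaks. No-inhibitor and no-ATP controls; H89 reference on each plate.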

[2] = target: Proto-oncogene tyrosine-protein kinase Src (Homo sapiens, UniProt P12931); assay: Inhibition of SRC at 30 uM by microfluidic mobility shift assay; method in brief: as §1
[3] = target: Tyrosine-protein kinase Lyn (Homo sapiens, UniProt P07948); assay: Inhibition of LYN at 30 uM by microfluidic mobility shift assay; method in brief: as §1
Chain of Tyrosine-protein kinase Lyn (P07948 2-512 limits assumed): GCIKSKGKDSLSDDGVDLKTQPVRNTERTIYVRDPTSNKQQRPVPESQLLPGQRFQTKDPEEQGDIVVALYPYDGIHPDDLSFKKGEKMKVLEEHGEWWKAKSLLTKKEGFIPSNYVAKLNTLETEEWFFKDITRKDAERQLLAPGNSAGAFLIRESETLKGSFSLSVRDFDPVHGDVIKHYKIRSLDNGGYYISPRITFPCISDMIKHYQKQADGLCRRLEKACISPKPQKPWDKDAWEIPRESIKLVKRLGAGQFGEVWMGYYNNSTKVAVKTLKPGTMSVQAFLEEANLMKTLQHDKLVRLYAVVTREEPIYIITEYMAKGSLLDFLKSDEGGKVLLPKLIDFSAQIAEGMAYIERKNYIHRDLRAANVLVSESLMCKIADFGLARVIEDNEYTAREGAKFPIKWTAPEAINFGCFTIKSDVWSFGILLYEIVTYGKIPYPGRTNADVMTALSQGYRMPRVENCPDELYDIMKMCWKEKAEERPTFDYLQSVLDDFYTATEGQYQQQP

[4] = target: T2, Serine/threonine-protein kinase D2 (Homo sapiens) (UniProt Q9BZL6); assay: Inhibition of PKD2 at 30 uM by microfluidic mobility shift assay; method in brief: as §1
T2 sequence (whole entry): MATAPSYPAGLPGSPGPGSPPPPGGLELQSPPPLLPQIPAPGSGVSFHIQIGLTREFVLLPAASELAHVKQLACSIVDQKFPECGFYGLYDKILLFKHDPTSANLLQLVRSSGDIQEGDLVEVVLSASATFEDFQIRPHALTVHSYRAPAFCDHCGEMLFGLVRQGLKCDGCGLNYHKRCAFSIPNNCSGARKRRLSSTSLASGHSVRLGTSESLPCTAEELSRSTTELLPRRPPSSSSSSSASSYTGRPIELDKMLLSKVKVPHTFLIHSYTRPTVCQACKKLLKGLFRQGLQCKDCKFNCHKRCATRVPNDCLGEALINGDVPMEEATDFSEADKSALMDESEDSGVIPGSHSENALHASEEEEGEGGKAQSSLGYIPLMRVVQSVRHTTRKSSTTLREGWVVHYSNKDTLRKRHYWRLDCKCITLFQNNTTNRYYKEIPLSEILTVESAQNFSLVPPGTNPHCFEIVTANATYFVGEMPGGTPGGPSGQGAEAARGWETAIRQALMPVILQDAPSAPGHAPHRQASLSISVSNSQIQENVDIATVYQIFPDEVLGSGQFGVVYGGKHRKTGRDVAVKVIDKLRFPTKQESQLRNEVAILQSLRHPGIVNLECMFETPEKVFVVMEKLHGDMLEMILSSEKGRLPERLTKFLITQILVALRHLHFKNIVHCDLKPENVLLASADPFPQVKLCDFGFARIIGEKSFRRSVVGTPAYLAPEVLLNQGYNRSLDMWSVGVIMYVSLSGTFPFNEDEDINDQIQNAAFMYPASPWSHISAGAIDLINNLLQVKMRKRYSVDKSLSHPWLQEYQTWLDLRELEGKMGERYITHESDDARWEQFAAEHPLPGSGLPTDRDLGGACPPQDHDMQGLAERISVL

[5] = target: T3, Aurora kinase A (Homo sapiens) (UniProt O14965); assay: Inhibition of AurA at 30 uM by microfluidic mobility shift assay; method in brief: as §1
T3 sequence (whole entry): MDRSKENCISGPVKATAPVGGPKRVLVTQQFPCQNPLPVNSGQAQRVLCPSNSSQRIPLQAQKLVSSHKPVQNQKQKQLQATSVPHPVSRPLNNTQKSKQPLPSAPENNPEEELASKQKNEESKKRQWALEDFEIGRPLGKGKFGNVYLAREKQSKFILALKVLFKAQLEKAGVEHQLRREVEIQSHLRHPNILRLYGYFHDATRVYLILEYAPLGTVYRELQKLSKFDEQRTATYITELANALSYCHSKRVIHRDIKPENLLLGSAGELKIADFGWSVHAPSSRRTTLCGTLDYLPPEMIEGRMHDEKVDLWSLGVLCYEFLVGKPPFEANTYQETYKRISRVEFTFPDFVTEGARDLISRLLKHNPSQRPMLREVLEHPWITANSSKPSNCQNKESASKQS

[6] = Inhibition of PKA at 30 uM by microfluidic mobility shift assay; method in brief: as §1
[7] = target: Mitogen-activated protein kinase 1 (Homo sapiens) (UniProt P28482); assay: Inhibition of ERK2 at 30 uM by microfluidic mobility shift assay; method in brief: as §1
Chain of Mitogen-activated protein kinase 1 (Homo sapiens) (P28482 whole entry): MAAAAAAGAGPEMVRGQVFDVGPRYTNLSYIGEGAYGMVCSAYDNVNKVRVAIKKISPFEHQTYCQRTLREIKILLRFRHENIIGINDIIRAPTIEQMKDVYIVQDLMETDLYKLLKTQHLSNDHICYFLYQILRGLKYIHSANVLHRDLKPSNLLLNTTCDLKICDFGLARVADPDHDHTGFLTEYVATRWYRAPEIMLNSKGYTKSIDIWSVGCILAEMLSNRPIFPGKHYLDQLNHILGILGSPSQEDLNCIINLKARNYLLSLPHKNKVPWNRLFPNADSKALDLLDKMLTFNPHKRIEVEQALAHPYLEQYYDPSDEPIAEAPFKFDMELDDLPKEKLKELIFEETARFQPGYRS

[8] = target: Ribosomal protein S6 kinase alpha-5 (Homo sapiens) (UniProt O75582); assay: Inhibition of MSK1 at 30 uM by microfluidic mobility shift assay; method in brief: as §1
Chain of Ribosomal protein S6 kinase alpha-5 (Homo sapiens) (O75582 whole entry, looked up): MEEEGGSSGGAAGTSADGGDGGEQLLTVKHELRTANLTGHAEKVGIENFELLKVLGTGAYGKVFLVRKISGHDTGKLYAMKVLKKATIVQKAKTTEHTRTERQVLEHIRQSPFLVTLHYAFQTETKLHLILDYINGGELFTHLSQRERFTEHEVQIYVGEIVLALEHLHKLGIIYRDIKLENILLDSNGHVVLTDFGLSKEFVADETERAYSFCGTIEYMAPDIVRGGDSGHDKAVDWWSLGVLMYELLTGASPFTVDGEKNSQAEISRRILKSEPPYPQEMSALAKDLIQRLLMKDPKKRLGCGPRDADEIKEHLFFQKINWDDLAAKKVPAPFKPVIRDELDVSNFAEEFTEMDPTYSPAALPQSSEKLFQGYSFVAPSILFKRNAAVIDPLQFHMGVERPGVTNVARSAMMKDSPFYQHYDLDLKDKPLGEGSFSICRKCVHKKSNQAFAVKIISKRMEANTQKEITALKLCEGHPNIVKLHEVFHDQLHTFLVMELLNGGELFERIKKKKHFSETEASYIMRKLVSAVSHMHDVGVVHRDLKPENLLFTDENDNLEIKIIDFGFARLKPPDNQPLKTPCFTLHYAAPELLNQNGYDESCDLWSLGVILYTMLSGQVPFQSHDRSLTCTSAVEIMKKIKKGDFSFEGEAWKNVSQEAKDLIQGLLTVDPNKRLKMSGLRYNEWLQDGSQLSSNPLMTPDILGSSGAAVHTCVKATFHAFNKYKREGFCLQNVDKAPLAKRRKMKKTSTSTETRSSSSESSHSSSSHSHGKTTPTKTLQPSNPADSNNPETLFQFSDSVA

[9] = target: Glycogen synthase kinase-3 beta (Homo sapiens) (UniProt P49841); assay: Inhibition of GSK3B at 30 uM by microfluidic mobility shift assay; method in brief: as §1
Chain of Glycogen synthase kinase-3 beta (Homo sapiens) (P49841 whole entry, looked up): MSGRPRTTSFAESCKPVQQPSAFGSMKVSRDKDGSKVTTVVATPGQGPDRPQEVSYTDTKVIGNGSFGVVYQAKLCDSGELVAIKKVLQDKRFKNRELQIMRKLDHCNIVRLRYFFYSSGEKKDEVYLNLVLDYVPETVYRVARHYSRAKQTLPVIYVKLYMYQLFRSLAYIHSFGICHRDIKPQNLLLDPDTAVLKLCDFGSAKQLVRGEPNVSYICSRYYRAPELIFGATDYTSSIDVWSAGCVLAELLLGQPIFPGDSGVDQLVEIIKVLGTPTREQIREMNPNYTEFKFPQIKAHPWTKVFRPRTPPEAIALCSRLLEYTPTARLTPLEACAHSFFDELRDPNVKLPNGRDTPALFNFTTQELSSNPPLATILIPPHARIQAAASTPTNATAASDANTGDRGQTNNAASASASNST

[10] = target: Serine/threonine-protein kinase Chk2 (Homo sapiens, UniProt O96017); assay: Inhibition of CHK2 at 30 uM by microfluidic mobility shift assay; method in brief: as §1
Chain of Serine/threonine-protein kinase Chk2 (O96017 whole entry): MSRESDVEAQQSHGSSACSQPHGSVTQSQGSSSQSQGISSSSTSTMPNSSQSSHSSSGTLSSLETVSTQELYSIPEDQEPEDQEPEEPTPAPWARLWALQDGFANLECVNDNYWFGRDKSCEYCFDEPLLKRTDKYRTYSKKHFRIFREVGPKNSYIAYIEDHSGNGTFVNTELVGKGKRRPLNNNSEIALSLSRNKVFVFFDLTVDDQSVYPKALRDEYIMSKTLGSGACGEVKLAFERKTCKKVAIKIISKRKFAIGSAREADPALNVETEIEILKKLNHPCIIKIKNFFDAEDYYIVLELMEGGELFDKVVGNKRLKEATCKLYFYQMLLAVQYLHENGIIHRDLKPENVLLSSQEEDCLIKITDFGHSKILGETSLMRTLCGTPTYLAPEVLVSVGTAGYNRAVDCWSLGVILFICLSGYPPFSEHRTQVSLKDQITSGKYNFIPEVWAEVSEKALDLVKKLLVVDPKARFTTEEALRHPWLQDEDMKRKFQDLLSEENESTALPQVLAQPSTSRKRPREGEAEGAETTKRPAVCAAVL

[11] = target: RAC-alpha serine/threonine-protein kinase (Homo sapiens) (UniProt P31749); assay: Inhibition of AKT1 at 30 uM by microfluidic mobility shift assay; method in brief: as §1
Chain of RAC-alpha serine/threonine-protein kinase (Homo sapiens) (P31749 whole entry): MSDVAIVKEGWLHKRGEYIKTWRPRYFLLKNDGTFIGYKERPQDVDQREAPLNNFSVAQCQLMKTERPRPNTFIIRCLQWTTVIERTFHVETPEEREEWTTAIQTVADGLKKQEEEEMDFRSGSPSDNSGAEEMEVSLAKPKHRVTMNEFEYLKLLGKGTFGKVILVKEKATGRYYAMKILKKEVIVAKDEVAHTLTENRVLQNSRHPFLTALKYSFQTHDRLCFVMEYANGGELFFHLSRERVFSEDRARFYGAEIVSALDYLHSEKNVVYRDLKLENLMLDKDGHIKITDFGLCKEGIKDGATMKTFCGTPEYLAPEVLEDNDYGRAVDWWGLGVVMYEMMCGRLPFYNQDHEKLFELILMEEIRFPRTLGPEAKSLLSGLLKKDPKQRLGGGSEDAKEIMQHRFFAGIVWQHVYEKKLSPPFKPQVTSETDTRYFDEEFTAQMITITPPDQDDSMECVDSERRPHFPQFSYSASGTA

[12] = target: Tyrosine-protein kinase Lck (Homo sapiens, UniProt P06239); assay: Inhibition of LCK at 30 uM by microfluidic mobility shift assay; method in brief: as §1
Chain of Tyrosine-protein kinase Lck (P06239 2-509 limits assumed): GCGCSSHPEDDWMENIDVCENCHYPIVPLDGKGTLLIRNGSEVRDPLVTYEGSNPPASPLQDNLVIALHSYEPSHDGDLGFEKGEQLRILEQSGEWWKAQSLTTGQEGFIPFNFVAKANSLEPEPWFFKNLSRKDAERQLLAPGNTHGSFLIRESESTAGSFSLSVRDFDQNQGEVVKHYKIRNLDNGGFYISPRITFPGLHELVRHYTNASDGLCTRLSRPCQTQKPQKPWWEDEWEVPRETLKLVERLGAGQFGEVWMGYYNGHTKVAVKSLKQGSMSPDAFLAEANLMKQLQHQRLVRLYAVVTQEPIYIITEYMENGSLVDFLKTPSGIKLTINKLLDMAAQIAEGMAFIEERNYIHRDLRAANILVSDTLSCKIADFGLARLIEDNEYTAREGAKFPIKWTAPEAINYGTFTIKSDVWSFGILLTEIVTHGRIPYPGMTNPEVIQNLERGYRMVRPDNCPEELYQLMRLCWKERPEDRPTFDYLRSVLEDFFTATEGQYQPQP

[13] = target: Insulin receptor (Homo sapiens) (UniProt P06213); assay: Inhibition of INSR at 30 uM by microfluidic mobility shift assay; method in brief: as §1
Chain of Insulin receptor (Homo sapiens) (P06213 28-758 limits assumed): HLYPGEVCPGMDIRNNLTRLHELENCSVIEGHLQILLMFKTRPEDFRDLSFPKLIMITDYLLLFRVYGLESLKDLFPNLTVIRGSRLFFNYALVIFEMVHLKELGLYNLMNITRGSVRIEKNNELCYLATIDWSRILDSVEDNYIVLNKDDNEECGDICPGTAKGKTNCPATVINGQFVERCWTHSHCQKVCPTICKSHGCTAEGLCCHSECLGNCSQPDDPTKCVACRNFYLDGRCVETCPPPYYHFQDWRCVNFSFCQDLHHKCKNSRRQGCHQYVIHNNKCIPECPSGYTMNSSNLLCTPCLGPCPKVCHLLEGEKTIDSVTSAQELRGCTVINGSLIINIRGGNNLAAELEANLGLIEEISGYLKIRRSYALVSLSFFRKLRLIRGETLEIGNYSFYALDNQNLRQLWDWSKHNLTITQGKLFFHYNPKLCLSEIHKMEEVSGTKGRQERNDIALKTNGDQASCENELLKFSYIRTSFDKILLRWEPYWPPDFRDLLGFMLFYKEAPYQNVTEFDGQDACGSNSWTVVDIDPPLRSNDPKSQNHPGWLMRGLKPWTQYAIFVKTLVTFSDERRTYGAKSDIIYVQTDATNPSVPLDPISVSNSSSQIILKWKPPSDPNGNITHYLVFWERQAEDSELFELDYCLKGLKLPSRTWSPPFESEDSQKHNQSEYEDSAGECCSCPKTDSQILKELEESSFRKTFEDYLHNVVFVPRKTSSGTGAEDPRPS
Chain of Insulin receptor (Homo sapiens) (P06213 763-1382 limits assumed): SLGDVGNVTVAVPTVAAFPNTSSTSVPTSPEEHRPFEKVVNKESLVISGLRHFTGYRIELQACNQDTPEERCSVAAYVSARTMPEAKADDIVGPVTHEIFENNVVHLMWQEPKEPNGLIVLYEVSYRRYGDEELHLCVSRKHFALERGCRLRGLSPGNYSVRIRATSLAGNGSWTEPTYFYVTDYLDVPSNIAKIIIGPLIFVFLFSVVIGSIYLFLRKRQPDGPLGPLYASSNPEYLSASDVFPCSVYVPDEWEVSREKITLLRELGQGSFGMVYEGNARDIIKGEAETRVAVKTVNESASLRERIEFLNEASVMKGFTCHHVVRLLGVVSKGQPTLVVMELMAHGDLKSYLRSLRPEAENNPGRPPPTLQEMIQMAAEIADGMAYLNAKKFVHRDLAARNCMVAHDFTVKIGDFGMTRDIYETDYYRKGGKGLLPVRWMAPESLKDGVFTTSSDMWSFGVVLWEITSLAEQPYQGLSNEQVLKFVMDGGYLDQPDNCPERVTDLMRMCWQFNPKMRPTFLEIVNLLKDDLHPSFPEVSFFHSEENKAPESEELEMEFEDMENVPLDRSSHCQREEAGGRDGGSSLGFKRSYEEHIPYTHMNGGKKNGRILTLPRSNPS

Row | inhibition [1] | inhibition [2] | inhibition [3] | inhibition [4] | inhibition [5] | inhibition [6] | inhibition [7] | inhibition [8] | inhibition [9] | inhibition [10] | inhibition [11] | inhibition [12] | inhibition [13] | SMILES
1 | 1% | 9% | 7% | 6% | 3% | 2% | 3% | 0% | 52% | 5% | -2% | 5% | 3% | Cc1nc(N)c2c(=O)[nH]c(C)cc2n1
2 | 16% | 62% | 49% | 36% | 33% | 8% | 16% | 9% | 81% | 16% | 9% | 46% | 5% | COc1ccc(-c2cc3c(c(N)nn3C)c(=O)[nH]2)cc1
3 | 3% | 12% | 10% | 8% | 10% | -1% | 9% | 6% | 36% | 16% | 5% | 12% | 0% | Cc1cc2nc(N)nc(N)c2c(=O)[nH]1
4 | 11% | 32% | 22% | 14% | 14% | 7% | 13% | 9% | 66% | 16% | 8% | 22% | 2% | Cn1nc(N)c2c(=O)[nH]c(-c3ccccc3)cc21
5 | 18% | 63% | 49% | 33% | 38% | 42% | 12% | 35% | 60% | 47% | 2% | 56% | 34% | Nc1n[nH]c2cc(-c3ccccn3)[nH]c(=O)c12
